One data set deals with BT-549. The data set is described as follows: Cytotoxicity against human BT549 cells at 100 ug/ml […] by MTT assay. It is filed as cell-based. For orientation: Formazan colour is commonly taken as a measure of viable cells.
The test system of the next data set is Rattus norvegicus. The data set is described as follows: Antiinflammatory activity in albino rat assessed as inhibition of carrageenan-induced paw edema at 100 mg/kg, po administered 1 hr prior to carrageenan-challenge measured after 3 hrs relative to control. It is filed as functional. The procedure, abridged:
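Charles Foster albino rats of either sex (150–200 g, pregnant females excluded), six per group, dosed orally; 1 h later 0.2 mL of 1% carrageenan in 0.9% NaCl injected into right hind paw subplantar tissue. Paw volume read by plethysmometer at injection and 3 h later. Control group received carrageenan only. % inhibition = 1–Dt/Dc×100. Mean ± S.D.; one-way ANOVA with Tukey's test.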
Background: Carrageenan injected into the paw causes an acute inflammation.

The test system of the next data set is HeLa. The data set is described as follows: Cytotoxicity against human HeLa cells at 100 ug/ml […] by MTT assay. It is filed as cell-based.
The next data set has as its system ACHN. The experiment in a line: Cytotoxicity against human ACHN cells […] by MTT assay. It is filed as functional, cell-based.
The subject of a further data set is COLO 205. The experiment in a line: Cytotoxicity against human COLO205 cells […] by MTT assay. It is filed as functional, cell-based.

Each structure is given as a SMILES string. Values after ≈ are worked out from the molar mass of the structure shown.

30 compounds from ChEMBL document CHEMBL2375332, “Novel quinolone substituted thiazolidin-4-ones as anti-inflammatory, anticancer agents: design, synthesis and biological screening” (Eur J Med Chem, 2013) can be followed below.

In general, inhibition in vivo refers to the change of the read-out against control, counted positive when it falls. The IC50 is the concentration that inhibits the measured activity by half.

With `Cc1cc(=O)[nH]c2cc(N3C(=O)CSC3N3CCCCC3)ccc12` (centres undefined), the Activity worked out at 31.949% in the data set with BT-549 and 29.394% in the data set on HeLa. In addition, the inhibition in vivo at 100 mg/kg with Rattus norvegicus worked out at 2.77%.
Take `Cc1cc(=O)[nH]c2cc(N3C(=O)CSC3c3ccccc3Cl)ccc12` (centres undefined): the Activity in the data set on BT-549 came to 61.394%; in the data set with HeLa, 52.496%. In addition, in the data set with Rattus norvegicus, the inhibition in vivo at 100 mg/kg is 14.5%.
On the same counts, the results for `COc1ccc(C2SCC(=O)N2c2ccc3c(C)cc(=O)[nH]c3c2)cc1` (centres undefined) are 39.334%, 47.326% and 21.4%.
Regarding `Cc1ccc(C2SCC(=O)N2c2ccc3c(C)cc(=O)[nH]c3c2)o1` (centres undefined), the Activity in the data set on BT-549 came out at 31.114%; in the data set on HeLa, 27.453%. Moreover, in the data set on Rattus norvegicus, the inhibition in vivo at 100 mg/kg is 10.1%.
On the same counts, the results for `Cc1cc(=O)[nH]c2cc(N3C(=O)CSC3c3ccco3)ccc12` (centres undefined) are 49.658%, 41.188% and 5.16%.
The corresponding values for `Cc1cc(=O)[nH]c2cc(N3C(=O)CSC3c3ccccc3Br)ccc12` (centres undefined) are 38.709%, 44.279% and 14%.
On the same counts, the results for `Cc1cc(=O)[nH]c2cc(N3C(=O)CSC3N3CCOCC3)ccc12` (centres undefined) are 25.274%, 23.662% and 1.75%.
On to `Cc1cc(=O)[nH]c2cc(N3C(=O)CSC3c3cccc(Br)c3)ccc12` (centres undefined), for which the figures for the Activity in the data set with BT-549 and in the data set on HeLa were 40.062% and 56.633%, respectively. Moreover, in the data set with Rattus norvegicus, the inhibition in vivo at 100 mg/kg turned out to be 22.7%.
The corresponding values for `Cc1cc(=O)[nH]c2cc(N3C(=O)CSC3c3ccc(Br)cc3)ccc12` (centres undefined) are 42.663%, 65.742% and 12.4%.
As to `Cc1cc(=O)[nH]c2cc(N3C(=O)CSC3c3ccc(Cl)cc3)ccc12` (centres undefined), the Activity with BT-549 turned out to be 46.201%; in the data set with HeLa, 20.198%. For the same compound, the inhibition in vivo at 100 mg/kg with Rattus norvegicus was determined as 13%.
On the same counts, the results for `COc1cc(C2SCC(=O)N2c2ccc3c(C)cc(=O)[nH]c3c2)ccc1O` (centres undefined) are 54.11%, 41.028% and 12.4%.
`Cc1cc(=O)[nH]c2cc(N3C(=O)CSC3c3ccc([N+](=O)[O-])cc3)ccc12` (centres undefined): the Activity in the data set with BT-549 is 40.478%; in the data set on HeLa, 54.851%. The inhibition in vivo at 100 mg/kg with Rattus norvegicus came out at 25.2%.
For the compound `O=c1[nH]cc(F)c(=O)[nH]1` [FLUOROURACIL], the IC50 in the data set on ACHN was determined as 9.87 µg/mL (≈ 75.9 µM); in the data set on COLO 205, 4.56 µg/mL (≈ 35.1 µM).
As to `Cc1cc(=O)[nH]c2cc(N3C(=O)CSC3c3cccc(O)c3)ccc12` (centres undefined), the Activity with BT-549 turned out to be 18.522%; in the data set on HeLa it was 71.485%. Besides, the inhibition in vivo at 100 mg/kg in the data set with Rattus norvegicus is 14.3%.
The corresponding values for `Cc1cc(=O)[nH]c2cc(N3C(=O)CSC3c3cccnc3)ccc12` (centres undefined) are 29.032%, 34.851% and 6.81%.
The corresponding values for `Cc1cc(=O)[nH]c2cc(N3C(=O)CSC3/C=C/c3ccccc3)ccc12` (centres undefined) are 38.837%, 42.057% and 20.8%.
On to `Cc1cc(=O)[nH]c2cc(N3C(=O)CSC3c3ccncc3)ccc12` (centres undefined), for which the Activity with BT-549 is on record as 22.176%; with HeLa, 20.343%. The inhibition in vivo at 100 mg/kg in the data set with Rattus norvegicus was determined as 7.62%.
On the same counts, the results for `Cc1ccc(C2SCC(=O)N2c2ccc3c(C)cc(=O)[nH]c3c2)s1` (centres undefined) are 22.023%, 31.485% and 15.8%.
The corresponding values for `COc1ccc(C2SCC(=O)N2c2ccc3c(C)cc(=O)[nH]c3c2)cc1OC` (centres undefined) are 31.737%, 30.492% and 20.6%.
On the same counts, the results for `Cc1cc(=O)[nH]c2cc(N3C(=O)CSC3c3ccccc3[N+](=O)[O-])ccc12` (centres undefined) are 44.953%, 28.316% and 24.1%.
For the compound `Cc1cc(=O)[nH]c2cc(N3C(=O)CSC3c3cccc(F)c3)ccc12` (centres undefined), the Activity in the data set on BT-549 is 50.052%; in the data set on HeLa, 52.738%. The inhibition in vivo at 100 mg/kg with Rattus norvegicus came to 23.6%.
On the same counts, the results for `Cc1cc(=O)[nH]c2cc(N3C(=O)CSC3c3ccc(Br)s3)ccc12` (centres undefined) are 52.34%, 33.267% and 24%.
As for `Cc1cc(=O)[nH]c2cc(N3C(=O)CSC3c3ccc(O)cc3)ccc12` (centres undefined), the Activity with BT-549 is listed as 42.143%; in the data set on HeLa, 68.91%. Further, the inhibition in vivo at 100 mg/kg in the data set on Rattus norvegicus was determined as 22.9%.
On the same counts, the results for `Cc1cc(=O)[nH]c2cc(N3C(=O)CSC3c3cccc(Cl)c3)ccc12` (centres undefined) are 44.849%, 44.158% and 23.3%.
For `Cc1cc(=O)[nH]c2cc(N3C(=O)CSC3c3ccc(N(C)C)cc3)ccc12` (centres undefined), the Activity in the data set with BT-549 is 29.327%; in the data set with HeLa, 33.267%. Also, the inhibition in vivo at 100 mg/kg in the data set on Rattus norvegicus stood at 13.3%.
On the same counts, the results for `Cc1cc(=O)[nH]c2cc(N3C(=O)CSC3c3ccc(Br)o3)ccc12` (centres undefined) are 42.357%, 31.332% and 23.3%.
The corresponding values for `Cc1cc(=O)[nH]c2cc(N3C(=O)CSC3c3ccc(F)cc3)ccc12` (centres undefined) are 43.311%, 14.231% and 19%.
On the same counts, the results for `Cc1cc(=O)[nH]c2cc(N3C(=O)CSC3c3ccccn3)ccc12` (centres undefined) are 18.028%, 20% and 7.5%.
On to `Cc1cc(=O)[nH]c2cc(N3C(=O)CSC3c3ccccc3F)ccc12` (centres undefined), for which the results for the Activity in the data set on BT-549 and in the data set on HeLa were 40.062% and 59.6%, respectively. For the same compound, in the data set on Rattus norvegicus, the inhibition in vivo at 100 mg/kg turned out to be 20.4%.
The corresponding values for `Cc1cc(=O)[nH]c2cc(N3C(=O)CSC3c3ccccc3O)ccc12` (centres undefined) are 44.328%, 43.168% and 16.4%.
